Laboratory results reported in ChEMBL document CHEMBL5712071, “BET bromodomain protein inhibition is a therapeutic option for medulloblastoma” (Oncotarget, 2013).
Activity calls are given as the source filed them. The rule behind the calls is not given here.

Assays:
HD-MB03 [1] = assay: Anti-proliferative activity against human HD-MB03 cells assessed as reduction in cell viability incubated for 120 hrs by MTT assay; assay type: functional, cell-based; settings: HD-MB03, 120 h
In short: (§1)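 Cells seeded in triplicate at 2 × 10^3 per well and allowed to adhere for 24h. JQ1 was given as serial dilutions in full medium, 1nM-6µM, from a 10 mM DMSO stock. Viability was read by MTT at each time point and IC50 derived from dose-response curves. Culture media were RPMI 1640/10% FCS for HD-MB3 (plus 1% NEAA), ONS-76, Daoy and UW-228, and EMEM/10% FCS for D-283 and D-341.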

Daoy [2] = assay: Anti-proliferative activity against human Daoy cells assessed as reduction in cell viability incubated for 48 hrs by MTT assay; assay type: functional, cell-based; in short: as §1
D283 Med = assay: Induction of apoptosis in human D283 cells assessed as increase in population of cells in G1 phase at 500 nM incubated for 72 hrs by ELISA; assay type: functional, cell-based
HD-MB03 [3] = assay: Induction of apoptosis in human HD-MB03 cells assessed as increase in population of cells in G1 phase at 500 nM incubated for 72 hrs by ELISA; assay type: functional, cell-based
Daoy [4] = assay: Induction of apoptosis in human Daoy cells assessed as increase in population of cells in sub-G1 phase at 500 nM incubated for 72 hrs by flow cytometry; assay type: functional, cell-based
In short: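 Cells were cultured with 500 nM JQ1 or DMSO control, trypsinised and washed 3 times in PBS. DNA was stained with propidium iodide for 15 min and DNA content analysed by flow cytometry to give G1 and sub-G1 fractions.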

[5] = target: Bromodomain-containing protein 4 (Homo sapiens) (UniProt O60885); settings: Daoy, dose 500.0 nM, time 72.0 hrs
[6] = target: Bromodomain-containing protein 4 (Homo sapiens) (UniProt O60885); settings: D283 Med, dose 500.0 nM, time 72.0 hrs
[7] = target: Bromodomain-containing protein 4 (Homo sapiens) (UniProt O60885); settings: HD-MB03, dose 500.0 nM, time 96.0 hrs
[8] = target: Bromodomain-containing protein 4 (Homo sapiens) (UniProt O60885); settings: HD-MB03, dose 500.0 nM, time 72.0 hrs

SMILES: Cc1sc2c(c1C)C(c1ccc(Cl)cc1)=N[C@@H](CC(=O)OC(C)(C)C)c1nnc(C)n1-2
- IC50 (HD-MB03 [1]): 153 nM
- IC50 (Daoy [2]): > 1000 nM
- Activity (D283 Med): Active
- Activity (HD-MB03 [3]): Active
- Activity (Daoy [4]): Active
- inhibition [5]: Active
- inhibition [6]: Active
- inhibition [7]: inactive
- inhibition [8]: 10%
